Assay outcomes as filed in PubChem.
Most compounds without a hit are left out; they make up all but 2.3% or so of the library.
SDO1 yeast rescue = growth rescue of sdo1-depleted yeast, primary screen, S. cerevisiae, bone marrow failure model | S. cerevisiae sdo1-depleted JHY4D growth rescue, OD600 30 h; hits give high values; pdr5 snq2 efflux-pump mutant strain | z-score at 10 µM | 140,000 compounds, 0.21% hits;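 active = z-score above 3 at both the 24 hr and the 30 hr optical density reads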
ABCG2 inh = ABCG2 efflux pump inhibitors, primary screen, multiplex with ABCB1, IgMXP3 cells, flow cytometry | Broad substrate specificity ATP-binding cassette transporter ABCG2 (Homo sapiens), Q9UNQ0 | 190,000 compounds, 0.1% hits | JC-1 efflux | inhibition, % at 6.6 µM | AID 1325, 2008;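 active = inhibition above 80%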
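Incubation: cells with compound and JC-1, 10 min at 25 °C, rotating, no wash / Test system: IgMXP3 (ABCG2) plus far-red-tagged CCRF-Adr (ABCB1) cells / Compound dosing: one concentration, 6.6 µM final / Also added: JC-1 fluorescent substrate / Evaluation: efflux inhibition in percent versus controls / Detection: flow cytometry, 530 nm JC-1 signal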
Autophagy HCS = autophagy modulators in MEF cells, primary screen, imaging, high-content, MEF GFP-LC3; MEF GFP-LC3 puncta imaging; test concentration mostly 10 µM; calls only at 10 µM (by protocol); 190,000 compounds, 0.98% hits; AID 463193, 2010;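 active = percentage of spot-positive cells more than 3 SD above its plate mean, without a fluorescence outlier flag or 80% toxicity; inconclusive = no clear call, values can overlap the other calls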
ROMK primary = ROMK potassium channel modulators, primary screen, cell-based, thallium flux, MLSMR library | AID 1918, 2009 | B-score at 10 µM | 130,000 compounds, 2% hits | Tet-inducible ROMK, thallium flux fluorescence; actives lie on both sides | ATP-sensitive inward rectifier potassium channel 1 (Homo sapiens), P48048;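 active = signal ratio slope over the read window, or its plate-corrected B-score, at least 3 SD from the plate mean, either direction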;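 also: B-score of the F/F0 ratio slope over 7 to 12 s after thallium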
Target sequence (P48048 whole entry, looked up): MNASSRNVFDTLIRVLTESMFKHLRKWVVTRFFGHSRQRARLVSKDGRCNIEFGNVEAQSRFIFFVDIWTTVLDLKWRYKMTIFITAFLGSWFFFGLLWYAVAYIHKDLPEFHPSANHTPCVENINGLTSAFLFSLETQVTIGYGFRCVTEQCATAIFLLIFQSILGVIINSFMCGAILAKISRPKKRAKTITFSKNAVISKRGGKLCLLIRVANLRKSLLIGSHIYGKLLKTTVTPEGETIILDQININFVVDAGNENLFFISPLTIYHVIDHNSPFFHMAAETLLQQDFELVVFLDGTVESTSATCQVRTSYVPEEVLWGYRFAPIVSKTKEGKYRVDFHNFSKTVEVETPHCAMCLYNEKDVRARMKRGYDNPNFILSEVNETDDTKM
Ins promoter up = insulin promoter activators in MIN6 cells, imaging, high-content screening, mouse beta cells | z-score at 5 µM | 190,000 compounds, 0.3% hits | MIN6 insulin promoter-GFP reporter; hits give high values;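 active = z-score above 3 at 5 µM with at least 500 cells counted in the well; inconclusive = wells under 500 cells, flagged as cytotoxic or low count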
ABCB1 inh = ABCB1 efflux pump inhibitors, primary screen, cell-based, multiplex, flow cytometry, ABCG2 counter-screen; ATP-dependent translocase ABCB1 (Homo sapiens), P08183; CCRF-Adr cells, JC-1 efflux; inhibition, % at 6.6 µM; 190,000 compounds, 0.067% hits; AID 1326, 2008; in the data active = inhibition above about 40%;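 also: higher value means more JC-1 retained so stronger ABCB1 efflux block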
ROMK hit retest = ROMK channel modulator hit retest, confirmation, cell-based, thallium flux, duplicate, resupplied hits | 3,000 compounds, 54% hits | shares compounds with ROMK primary | normalized thallium flux (F/F0 slope) at 10 µM | fluorescence ratio; hits give low values;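 active = Flux at 10 µM at least 3 SD below or above vehicle control mean in one or both replicates; inconclusive = no clear call, values can overlap the other calls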
Hits are given with their value; - = inactive; ? = inconclusive; . = no result given; + = active, no number; ! = a repeat was not active.

SMILES | SDO1 yeast rescue | ABCG2 inh | Autophagy HCS | ROMK primary | Ins promoter up | ABCB1 inh | ROMK hit retest
C=CCn1c(SCC(=O)NCC2CCCO2)nnc1-c1ccccc1 (stereo not drawn) | . | - | - | - | - | - | .
Cc1ccc2c(C(=O)N3CCN(c4ccccc4)CC3)cc(-c3cccnc3)nc2c1C | . | - | - | 1.9 | - | - | -
Cc1ccc(NCc2nnc(SCC(=O)NNC(=O)Cc3ccccc3)n2C)cc1 | . | . | . | . | - | . | .
Cc1ccc(C)c(-n2nnnc2Sc2nnnn2-c2ccccc2)c1 | - | - | - | -4.59 | . | - | 0.0585
COc1ccc(-n2c(C)nc3cc(C(=O)NCc4ccc5c(c4)OCO5)ccc32)cc1 | - | - | - | 4.2 | - | - | -
COc1ccccc1OCc1ccc(C(=O)N(C)C)o1 | - | - | - | . | - | - | -
C=CC(C)N1C(=O)S/C(=C\c2ccc(N3CCOCC3)cc2C)C1=O (stereo not drawn) | - | - | - | - | - | - | .
CCc1[nH]nc2c1C(c1ccsc1)C(C#N)=C(N)O2 (stereo not drawn) | - | - | - | -4.3 | . | - | 0.063
COc1cccc(CNCCNC(=O)c2nonc2N)c1 | - | - | - | . | - | - | .
O=C(O)C1CCCCC1C(=O)NCCc1ccc(F)cc1 (stereo not drawn) | . | - | - | - | - | - | .
Cc1ccc(NC(=O)c2ccc3c(c2)[nH]c(=O)n3C(C)C)cc1 | . | - | - | 2.87 | - | - | -
O=C(N/N=C/c1cn(-c2cccs2)nc1-c1ccccc1)c1ccc(O)cc1 | - | - | - | -3.51 | - | - | 0.0589
COC(=O)/C=C1\C(=O)N(c2nc3ccccc3s2)C(=S)N1c1ccc(F)cc1 | - | - | - | -2.76 | - | - | 0.0643
COc1ccc(C2=C(SC)CC2=NC(C)(C)C)cc1 | - | - | - | -4.74 | - | - | 0.0457
CCCCOc1ccc(CN2CCC(O)CC2)cc1 | - | - | - | . | - | - | .
COC(=O)c1ccc2c(=O)n(CCCCCC(=O)NC(C)C)c(=O)[nH]c2c1 | . | - | - | . | - | - | .
COc1ccc(N/C=C2\C(=O)CCc3c2oc2cc(Cl)c(O)c(Cl)c32)cc1 | . | . | . | . | - | . | 0.0641
COCCn1c(=NC(=O)CSCC(=O)Nc2cc(C)on2)sc2cc(C(=O)OC)ccc21 | - | - | - | - | - | - | -
Cc1c2c(n3c(nc4ccccc43)c1C#N)N(CCN(C)C)CC2 | . | - | - | - | - | - | .
COc1cccc(N2CCN(c3ncnc4c3[nH]c3ccccc34)CC2C)c1 (stereo not drawn) | - | - | - | - | ? | - | 0.059
COc1ccccc1N1C(=O)C2C(C(=O)c3ccccc3)=NN(c3ccccc3)C2C1=O (stereo not drawn) | . | . | . | . | - | . | 0.0628
COc1ccc(C2CC(C(F)(F)F)n3ncc(C(=O)Nc4c(C)n(C)n(-c5ccccc5)c4=O)c3N2)cc1 (stereo not drawn) | - | - | - | -6.1 | . | - | -
CC(C)CCOc1ccc(C(=O)N2CCCC2C(=O)O)cc1 (stereo not drawn) | . | - | - | - | . | - | .
O=C(Cn1c2ccccc2c2nc3n(c(=O)c21)CCS3)Nc1ccccc1C(F)(F)F | . | - | - | -3.2 | . | - | 0.0685
C=CCn1c(SCC(N)=O)nnc1-c1cccc(Br)c1 | - | - | . | . | . | - | -
SMILES | SDO1 yeast rescue | ABCG2 inh | Autophagy HCS | ROMK primary | Ins promoter up | ABCB1 inh | ROMK hit retest
COc1cccc(N2CCN(c3ncnc4c3[nH]c3ccc(F)cc34)CC2C)c1 (stereo not drawn) | - | - | + | -2.95 | - | - | 0.057
Cc1ccc(S(=O)(=O)NC(=O)NCc2ccc3c(c2)OCO3)cc1 | - | - | - | - | - | - | -
CN(Cc1ccccc1)S(=O)(=O)c1ccc(C(=O)Nc2nnc(C3CC3)o2)cc1 | - | - | - | . | - | - | .
Nc1c(-c2ccccc2)nc(Cl)nc1-c1ccccc1 | - | - | - | - | - | - | .
OCCCc1nc2ccccc2n1CCOc1ccccc1 | - | - | - | -2.89 | - | - | 0.0672
CCOc1ccc2[nH]c(=O)c(CN(CCO)C(c3nnnn3C3CCCCC3)C(C)C)cc2c1 (stereo not drawn) | - | - | - | -2.42 | - | - | 0.0595
Cc1cccc(OCCn2c(S(=O)(=O)O)nc3ccccc32)c1 | - | - | - | . | - | - | .
CC(C)CC(C(=O)N1CCc2ccccc2C1)N1C(=O)c2ccccc2C1=O (stereo not drawn) | - | - | - | -3.47 | . | - | 0.0568
c1cncc(CNc2ncnc3sccc23)c1 | . | - | - | - | - | - | .
CCO[C@@H]1OC(C(=O)N2CCCCCCC2)=C[C@H](c2cn(C(C)=O)c3ccccc23)[C@H]1CCCO | . | - | - | . | - | - | .
O=C(Nc1nnc(C(F)(F)F)s1)c1ccc(Br)s1 | . | - | - | -3 | - | - | -
NC(=O)c1nsc(C(=O)N(CC(=O)NC2CCCC2)Cc2ccc3c(c2)OCO3)c1N | . | - | - | - | - | - | .
CCOc1cc(/C=N/NC(=O)CN2CCCCC2)ccc1OCc1cccc(Cl)c1 | - | - | - | -4.6 | - | - | ?
COc1cccc(C(=O)N(C)c2nnc(-c3ccncc3)s2)c1 | - | - | - | . | - | - | -
COc1cc(-c2nc3cnccn3c2Nc2ccc(C)cc2)ccc1O | - | - | - | -3.4 | - | - | 0.066
Cc1ccc(S(=O)(=O)N2CCN(C(=O)c3cc(=O)c4ccccc4o3)CC2)cc1 | . | - | - | - | - | - | .
COc1ccc(S(=O)(=O)NC(C)C(=O)O)cc1 (stereo not drawn) | - | - | - | 1.03 | - | - | -
Cc1ccc(Nc2nnns2)cc1C | - | - | - | -2.99 | - | - | ?
Cc1cccc(NC(=O)CCSc2nnc(Cc3ccccc3)o2)c1 | - | - | - | - | - | - | .
Cc1[nH]n(-c2ccccc2)c(=O)c1C(C[N+](=O)[O-])c1ccc(Cl)cc1 (stereo not drawn) | - | - | - | -2.97 | - | - | 0.061
O=C(/C=N/O)Nc1ccc2sc3ccccc3c2c1 | . | . | . | -2.8 | - | . | 0.064
